Results from different studies.
Protocols differ between the studies behind these lines.
Organism: Micrococcus luteus
Read-out: microbial growth

SMILES | assay | system | conditions | MIC
O=C1NC(=S)S/C1=C\c1ccc(-c2ccc(N(c3ccccc3)c3ccccc3)cc2)cc1 | broth dilution | ATCC10240 | – | 31.1 µg/mL
C/C=C(\C)c1cc(OC(=O)c2c(C)c(Cl)c(O)c(Cl)c2O)c(C)c(O)c1C(=O)O | broth dilution | ML01 | – | 64 µg/mL
CC1=NN(CNc2ccccn2)C(=O)C1=NNn1c(-c2ccccc2)nc2ccccc2c1=O | broth dilution | – | 24 h | 110 µM
CN(C)[C@@H]1C(O)=C(C(N)=O)C(=O)[C@@]2(O)C(O)=C3C(=O)c4c(O)cccc4[C@@](C)(O)[C@H]3C[C@@H]12 | – | – | – | 2 µg/mL
C/C=C(\C)c1cc(O)c(C)c(OC(=O)c2c(C)cc(O)c(Cl)c2O)c1 | broth dilution | ML01 | – | 4 µg/mL
CC1=NN(CNC(=O)c2ccccn2)C(=O)C1=NNn1c(-c2ccccc2)nc2ccccc2c1=O | broth dilution | – | 24 h | 52 µM
O=C1NC(=S)N/C1=C\c1ccc(-c2ccc(N(c3ccccc3)c3ccccc3)cc2)c2ccccc12 | broth dilution | ATCC10240 | – | > 1000 µg/mL
CC(=O)NCN1N=C(C)C(=NNn2c(-c3ccccc3)nc3ccccc3c2=O)C1=O | broth dilution | – | 24 h | 59.9 µM
O=C(O)CN1C(=O)/C(=C/c2ccc(-c3ccc(N(c4ccccc4)c4ccccc4)cc3)cc2)SC1=S | broth dilution | ATCC10240 | – | 0.98 µg/mL
CC1(C)S[C@@H]2[C@H](NC(=O)[C@H](N)c3ccccc3)C(=O)N2[C@H]1C(=O)O | broth dilution | ML01 | – | 0.13 µg/mL
